# Screening results as filed in PubChem BioAssay.
# Rows were chosen to be rich in hits. Some 1.3% of all compounds tested hit in one or more screens of this group.
# LYP inh 2: inhibitors of human LYP (PTPN22) phosphatase; Q9Y2R2; recombinant LYP catalytic domain, DiFMUP fluorescence; AID 640; 0.21% of 96,000 active; inhibition, % at 2 µM;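 active = inhibition at 2 µM at or above a set limit, the screen mean plus 3 SD, cut at about 24% in these data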;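 note: 0% = DMSO with enzyme and 100% = enzyme fully blocked by orthovanadate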
# LYP act: activators of human LYP (PTPN22) phosphatase; Q9Y2R2; recombinant LYP, DiFMUP fluorescence; 0 = plate median, 100 = signal doubled; activation, % at 2 µM; 0.11% of 96,000 active;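 active = activation at 2 µM above a set limit, the mean plus 5 SD, cut at about 37% in these data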
# Rev-RRE block: HIV Rev-RRE protein-RNA interaction inhibition. Rev peptide-RRE RNA binding, FRET. P05866. inhibition, % at 8 µM. AID 704. 0.79% of 97,000 active;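 active = inhibition above the screen-wide mean plus 3 SD, cut at about 35% in these data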;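 note: 0% = median DMSO wells and 100% = median Neomycin B control wells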
# Target sequence (P05866 whole entry, looked up): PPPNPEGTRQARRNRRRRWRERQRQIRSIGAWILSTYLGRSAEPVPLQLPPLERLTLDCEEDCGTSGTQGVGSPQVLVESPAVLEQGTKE
#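 System: Cy5-labelled duplex RRE RNA binding fluorescein-labelled HIV Rev peptide; Signal: fluorescein-to-Cy5 FRET, 480 nm excitation; Also added: labelled Rev peptide; Compound: one concentration, 8 µM nominal; Buffer or medium: HEPES pH 7.5 salt buffer with EDTA; Read-out: % inhibition of FRET ratio versus controls; Schedule: 5 min preincubation and 15 min binding, 25 °C.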
# EphB4 ephrin blk: antagonists of human EphB4-ephrin-B2 interaction; P54760; EphB4 LBD / TNYL-RAW-Alexa532 peptide, fluorescence polarization; inhibition, % at 7 µM; 0.15% of 97,000 active; AID 720;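 active = inhibition above the screen-wide mean inhibition plus 3 SD, cut at about 15% in these data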;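 note: 0% = DMSO wells and 100% = excess unlabeled TNYL-RAW peptide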
# * = called active by the depositor; . = no result shown; [ ] = dose if it differs, or a comment.
SMILES,LYP inh 2,LYP act,Rev-RRE block,EphB4 ephrin blk
COc1ccccc1NC(=O)CSc1nnc(COc2ccc(Cl)cc2)n1Cc1ccco1,-8,5,4,-2
COC(=O)C(C)N(C(=O)c1ccc(C(=O)c2ccccc2)cc1)c1c(C)cccc1C (configuration not stated),1,1,7,-3
COc1c(N2CCN(C(=S)NCc3ccccc3)C(C)C2)c(F)cc2c(=O)c(C(=O)O)cn(C3CC3)c12 (configuration not stated),35*,-34,-8,-4
CCOc1cc(C2C(C#N)=C(N)SC(N)=C2C#N)ccc1OCCN1CCOCC1,-7,3,75*,9
N=c1oc2c3c4c(cc2cc1C(=O)Nc1ccccc1)CCCN4CCC3,6,-6,127*[fluorescence artefact?],3
COc1ccc2c(CC(=O)Nc3c(C)n(C)n(-c4ccccc4)c3=O)coc2c1,-2,-1,1,-1
O=C1C2C(c3ccccc3)C=CC(c3ccccc3)C2C(=O)N1C1CCCCC1 (configuration not stated),7,-6,8,-11
CCOC(=O)N1CCC2(CC1)C(C#N)=C(N)Oc1c2sc2nc(C)cc(C)c12,5,-6,18,0
COc1ccc(-c2cnn3c4c(c(C)nc23)CCN4C(C)C)cc1OC,.,.,-6,0
COc1ccc2c(c1)CCCC21NC(=O)NC1=O (configuration not stated),-14,9,9,8
Clc1ccc(C2=Nn3c(nnc3-c3cc(-c4ccccc4)n[nH]3)SC2)cc1,28*,-24,1,2
CCCC1=[N+](CC)CCn2c(C)ccc21,2,0,3,-8
CN(C)c1ccc(/C=c2\sc3n(c2=O)CCCN=3)cc1,-21,19,37*,-1
COc1ccc(N2CCN(Cc3cc(=O)oc4cc5c(cc34)CCCC5)CC2)cc1,-9,7,4,-2
COc1cc(-c2nnc(SCc3cc(=O)oc4cc(O)c(O)cc34)o2)cc(OC)c1OC,31*,-32,-20,-3
O=S(=O)(Nc1cccc2ccccc12)N1CCCC1,0,-1,7,3
COc1c2c(nc3occc13)C(CCC(C)(C)O)(OC)C(O)CC2 (configuration not stated),-8,6,5,-8
c1ccc(-c2nnc(CN3CCCc4ccccc43)o2)cc1,10,-12,84*[fluorescence artefact?],-8
COc1ccc(OC)c(/C(O)=C/C(=O)C(=O)Nc2ccccc2OC)c1,-6,5,7,2
O=C1CC(/C=C/c2ccco2)=Nc2ccccc2N1,-17,17,41*,-2
CCCOC(=O)C(C)n1cnc2sc(C)c(C)c2c1=O (configuration not stated),-1,1,8,16*
Cc1ccc(NC(=O)C(C)c2ccc(-c3ccccc3)c(F)c2)cc1 (configuration not stated),15,-19,10,1
Clc1ccc(/C=N/Nc2nc(Cl)nc3ccccc23)cc1,1,2,5,-5
COc1ccc(C)cc1NC(=O)C1CC(=O)OC12CCCCC2 (configuration not stated),-6,8,-4,-2
COc1ccccc1-n1c(SCC(=O)NC(C)(C)C)nc(O)cc1=O,-18,15,2,-12
SMILES,LYP inh 2,LYP act,Rev-RRE block,EphB4 ephrin blk
O=C1CC(N2CCN(c3ccc(C(=O)c4ccc(F)cc4)cc3)CC2)C(=O)N1 (configuration not stated),-7,4,0,-68
Cc1ccc(N2C(=O)C(O)(C(F)(F)F)C3=C2CC(C)(C)CC3=O)cc1C (configuration not stated),8,-5,-4,16*
COc1ccc(C(=O)n2nnc3ccccc32)cc1Br,-1,2,6,-1
COc1ccc(C2C(C#N)=C(N)SC(N)=C2C#N)cc1OC,-6,8,110*[fluorescence artefact?],-3
COC(=O)C1Sc2[nH]c(=O)sc2C(c2ccc(Cl)cc2)C1C(=O)OC (configuration not stated),0,-3,1,-10
O=C(c1ccco1)[C@@H]1[C@@H]2C(=O)N(c3ccc(Br)cc3)C(=O)[C@@H]2C2c3ccccc3C=CN21 (some centres not stated),-2,1,41*,-2
CCOc1ccc2nc(C)cc(C(=O)O)c2c1,-4,4,11,3
CN(C)c1ccc(/C=C/c2cc[n+](C)cc2)cc1,-6,2,49*[fluorescence artefact?],-4
Cc1ccccc1OCC(=O)OC1CCN(C)CC1,0,2,10,3
CCOC(=O)c1c(N2C(=O)Nc3cc(Cl)c(Cl)cc3N2O)sc2c1CCCCC2,32*,-30,10,1
CCOC(=O)C(C(=O)OCC)c1cc(Br)c2noc3c2c1C(=O)c1ccccc1-3,9,-11,58*,-6
O=S(=O)(c1ccccc1)c1nc(-c2ccco2)oc1NCCCn1ccnc1,-2,-3,3,5
CC(C)(C)NC(=O)CSc1nc(O)cc(=O)n1-c1ccccc1F,5,-8,53*,-4
Cc1sccc1C1C(C#N)=C(N)SC(N)=C1C#N,-14,14,75*,5
Cc1ccc(-c2nn(CC(=O)Nc3cccnc3)c(=O)c3ccccc23)cc1,4,-2,2,-2
O=[n+]1c2c(n([O-])c3cc(F)ccc31)CCCC2,-7,4,4,-2
CCOC(=O)c1cc(CC)sc1NC(=O)c1cc(OC)c(OC)c(OC)c1,-19,16,-1,-4
CCOC(=O)C1CCN(S(=O)(=O)Cc2ccccc2)C1=O (configuration not stated),-7,5,15,15*
N#C/C(=C\c1cn[nH]c1-c1ccccc1)C(=O)NC1CCCCCC1,-6,7,14,8
O=C(NCc1ccc(Cl)cc1)c1cnn2ccccc12,-6,3,0,1
CCN1CCc2c(C#N)c(N3CCOCC3)nc(NCCO)c2C1,-24,21,1,-3
Cc1nnc(C)n1/N=C/c1cc(Br)cc(Br)c1O,0,-4,19,-6
Nc1cc2c([N+](=O)[O-])cccc2o1,-4,4,51*,-8
NC(=O)C1(N2CCCCC2)CCN(C(=O)CSc2nc3ccccc3s2)CC1,-6,6,12,-1
O=c1[nH]c2cc3c(cc2cc1CN(CCc1ccccc1)Cc1nnnn1CC1CCCO1)OCO3 (configuration not stated),7,-6,41*,0
N#Cc1cc2c(nc1SC1CCCCC1O)CCCC2 (configuration not stated),4,-2,0,1
COc1ccc2oc(=O)c(-c3nnc(NCc4ccco4)s3)cc2c1,22,-21,43*,11
O=C1c2ccccc2-c2cccc(NS(=O)(=O)c3ccc(C(F)(F)F)cc3)c21,10,-8,100*[fluorescence artefact?],-1
